The record followed here is ChEMBL document CHEMBL1132280, “Discovery of potent and selective SH2 inhibitors of the tyrosine kinase ZAP-70” (J Med Chem, 1999).

What all share (set-up): species or system Escherichia coli
For assay [1], the target named is Growth factor receptor-bound protein 2 (Homo sapiens, UniProt P62993). Briefly: Binding affinity against Growth factor receptor bound protein 2. The procedure, abridged:
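Fluorescence polarization competition assay using human Grb2 SH2 (residues 55–152), expressed in E. coli BL21(DE3) and purified on phosphotyrosine-agarose. Compounds were serially diluted 1:2 across 1000–0.04 μM in 20 mM phosphate pH 7.4 with 100 mM NaCl, 10 mM DTT, 4% DMSO, 1 mM EDTA and 0.1% bovine γ-globulin. They were added to 1.25 µM protein premixed with 20 nM fluorescein-labelled peptide (ex 485/em 530 nm). IC50 was taken from percent tracer bound relative to vehicle, as the mean of ≥3 experiments.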

In assay [2] the target is Tyrosine-protein kinase SYK (Homo sapiens, UniProt P43405). In words: Binding affinity against Syk protein tyrosine kinase SH2 domain.
For assay [3], the target named is Proto-oncogene tyrosine-protein kinase Src (Homo sapiens, UniProt P12931). In words: Binding affinity against Src SH2 domain.
Chain of Proto-oncogene tyrosine-protein kinase Src (P12931 2-536 limits assumed): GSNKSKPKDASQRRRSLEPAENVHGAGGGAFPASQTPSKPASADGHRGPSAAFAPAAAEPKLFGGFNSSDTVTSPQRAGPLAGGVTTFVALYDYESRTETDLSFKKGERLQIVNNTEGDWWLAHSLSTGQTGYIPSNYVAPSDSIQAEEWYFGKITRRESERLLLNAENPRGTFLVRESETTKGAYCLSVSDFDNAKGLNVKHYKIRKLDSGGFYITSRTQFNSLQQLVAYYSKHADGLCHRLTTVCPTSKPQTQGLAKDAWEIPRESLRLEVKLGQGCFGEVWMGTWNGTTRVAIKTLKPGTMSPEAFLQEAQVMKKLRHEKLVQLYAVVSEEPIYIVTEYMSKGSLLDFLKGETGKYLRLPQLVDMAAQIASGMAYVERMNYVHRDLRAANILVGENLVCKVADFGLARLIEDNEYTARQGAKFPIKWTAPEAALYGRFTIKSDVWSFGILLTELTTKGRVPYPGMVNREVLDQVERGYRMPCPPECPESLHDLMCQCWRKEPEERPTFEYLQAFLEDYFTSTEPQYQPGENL

Chain of Growth factor receptor-bound protein 2 (P62993 whole entry, the tested form may be a part): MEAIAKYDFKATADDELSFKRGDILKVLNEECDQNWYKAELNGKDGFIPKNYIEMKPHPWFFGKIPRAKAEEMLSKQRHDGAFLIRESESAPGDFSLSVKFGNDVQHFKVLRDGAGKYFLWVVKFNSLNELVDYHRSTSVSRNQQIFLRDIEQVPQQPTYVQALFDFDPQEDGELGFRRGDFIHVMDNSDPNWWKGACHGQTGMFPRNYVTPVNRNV

On to `CC(=O)N[C@@H](Cc1ccc(OP(=O)(O)O)cc1)C(=O)N[C@@H](C)c1nc(Cc2ccc(C(F)(F)F)cc2)no1`, for which the IC50 in assay [1] is greater than 500 µM; in assay [2], greater than 500 µM; in assay [3] it was 210 µM.
With `C[C@H](NC(=O)[C@H](Cc1ccc(OP(=O)(O)O)cc1)NC(=O)Cc1cccs1)c1nc(Cc2ccc(C(F)(F)F)cc2)no1`, the IC50 is greater than 500 µM in assay [2] and 143 µM in assay [3].
For `CC(=O)N[C@@H](Cc1ccc(OP(=O)(O)O)cc1)C(=O)N[C@@H](CO)c1nc(Cc2ccc(I)cc2)no1`, the results for the IC50 in assay [2] and in assay [3] were 452 µM and 37 µM, respectively.
In the case of `CC(=O)N[C@@H](Cc1ccc(OP(=O)(O)O)cc1)C(=O)N[C@@H](CCC(N)=O)c1nc(Cc2ccc(Cl)cc2)no1`, the IC50 in assay [2] is greater than 500 µM; in assay [3], 205 µM.
Taken in the same sequence, the figures for `CC(=O)N[C@@H](Cc1ccc(OP(=O)(O)O)cc1)C(=O)N[C@@H](CCC(N)=O)c1nc(Cc2ccc(C)cc2)no1` were greater than 500 µM and 292 µM.
Turning to `O=C(Cc1ccccc1)N[C@@H](Cc1ccc(OP(=O)(O)O)cc1)C(=O)N[C@@H](CO)c1nc(Cc2ccc(Cl)c(Cl)c2)no1`, the IC50 in assay [1] is 263 µM; in assay [2], greater than 500 µM; in assay [3], 35 µM.
In the case of `CC(=O)N[C@@H](Cc1ccc(OP(=O)(O)O)cc1)C(=O)N[C@@H](C)c1nc(Cc2ccc3ccccc3c2)no1`, the IC50 in assay [1] was greater than 500 µM; in assay [2], greater than 500 µM; in assay [3], 64 µM.
With `C[C@H](NC(=O)[C@H](Cc1ccc(OP(=O)(O)O)cc1)NC(=O)Cc1c[nH]c2ccccc12)c1nc(Cc2ccc(C(F)(F)F)cc2)no1`, the IC50 in assay [2] was determined as 433 µM; in assay [3], 62 µM.
Taken in the same sequence, the figures for `CC[C@H](NC(=O)[C@H](Cc1ccc(OP(=O)(O)O)cc1)NC(C)=O)c1nc(Cc2ccc(C(F)(F)F)cc2)no1` were greater than 500 µM and 98 µM.
The corresponding values for `CC(=O)N[C@@H](Cc1ccc(OP(=O)(O)O)cc1)C(=O)N[C@@H](CO)c1nc(Cc2ccc(F)cc2)no1` are greater than 500 µM and 132 µM.
The corresponding values for `CC(=O)N[C@@H](Cc1ccc(OP(=O)(O)O)cc1)C(=O)N[C@@H](C)c1nc(Cc2ccc(I)cc2)no1` are 472 µM and 18 µM.
In turn, `CC(=O)N[C@@H](CC(N)=O)C(=O)N[C@@H](CCC(N)=O)C(=O)N[C@@H](CC(C)C)C(=O)N[C@@H](Cc1ccc(OP(=O)(O)O)cc1)C(=O)N[C@@H](CC(N)=O)C(=O)N[C@@H](CCC(=O)O)C(=O)N[C@@H](CC(C)C)C(=O)N[C@@H](CC(N)=O)C(=O)N[C@@H](CC(C)C)C(=O)NCC(=O)N[C@@H](CCCN=C(N)N)C(=O)N[C@@H](CCCN=C(N)N)C(=O)N[C@@H](CCC(=O)O)C(=O)N[C@@H](CCC(=O)O)C(=O)N[C@@H](Cc1ccc(OP(=O)(O)O)cc1)C(=O)N[C@@H](CC(=O)O)C(=O)N[C@H](C(=O)N[C@@H](CC(C)C)C(=O)N[C@@H](CC(=O)O)C(N)=O)C(C)C` registered an IC50 in assay [3] of 20 µM.
Turning to `CC(=O)N[C@@H](Cc1ccc(OP(=O)(O)O)cc1)C(=O)N[C@@H](CO)c1nc(Cc2ccc(C(F)(F)F)cc2)no1`, the IC50 in assay [1] was greater than 500 µM; in assay [2], greater than 500 µM; in assay [3], 282 µM.
`CC(=O)N[C@@H](Cc1ccc(OP(=O)(O)O)cc1)C(=O)N[C@@H](C)c1nc(Cc2ccc(Cl)c(Br)c2)no1`: the figures for the IC50 in assay [2] and in assay [3] were greater than 500 µM and 45 µM, respectively.
For `CC(=O)N[C@@H](Cc1ccc(OP(=O)(O)O)cc1)C(=O)N[C@@H](C)c1nc(Cc2ccc(I)c(Cl)c2)no1`, the IC50 in assay [2] is 464 µM; in assay [3], 50 µM.
The corresponding values for `COc1ccc(CC(=O)N[C@@H](Cc2ccc(OP(=O)(O)O)cc2)C(=O)N[C@@H](C)c2nc(Cc3ccc(C(F)(F)F)cc3)no2)cc1` are greater than 500 µM and 87 µM.
In the case of `CC(=O)N[C@@H](Cc1ccc(OP(=O)(O)O)cc1)C(=O)N[C@@H](C)c1nc(Cc2ccc(Br)cc2)no1`, the figures for the IC50 in assay [2] and in assay [3] were greater than 500 µM and 31 µM, respectively.
For `CC(=O)N[C@@H](Cc1ccc(OP(=O)(O)O)cc1)C(=O)N[C@@H](C)c1nc(Cc2cccc(Cl)c2)no1`, the IC50 in assay [2] was greater than 500 µM; in assay [3] it was 68 µM.
As to `CC(=O)N[C@@H](Cc1ccc(OP(=O)(O)O)cc1)C(=O)N[C@@H](C)c1nc(Cc2ccc(F)cc2)no1`, the IC50 is greater than 500 µM in assay [2] and 200 µM in assay [3].
On to `C[C@H](NC(=O)[C@H](Cc1ccc(OP(=O)(O)O)cc1)NC(=O)Cc1ccc(F)c(F)c1)c1nc(Cc2ccc(C(F)(F)F)cc2)no1`, for which the IC50 was determined as 397 µM in assay [2] and 130 µM in assay [3].
The corresponding values for `CC(=O)N[C@@H](Cc1ccc(OP(=O)(O)O)cc1)C(=O)N[C@@H](CCC(N)=O)c1nc(Cc2cccc(Cl)c2)no1` are greater than 500 µM and 259 µM.
In the case of `CC(=O)N[C@@H](Cc1ccc(OP(=O)(O)O)cc1)C(=O)N[C@@H](C)c1nc(Cc2ccc(C)cc2)no1`, the IC50 in assay [2] is greater than 500 µM; in assay [3] it was 65 µM.
The corresponding values for `CC(=O)N[C@@H](Cc1ccc(OP(=O)(O)O)cc1)C(=O)N[C@@H](CO)c1nc(Cc2ccc(Br)cc2)no1` are greater than 500 µM and 32 µM.
For `CC(=O)N[C@@H](Cc1ccc(OP(=O)(O)O)cc1)C(=O)N[C@@H](Cc1c[nH]c2ccccc12)c1nc(Cc2ccc(C(F)(F)F)cc2)no1`, the IC50 in assay [2] is greater than 500 µM; in assay [3] it was 92 µM.
Taken in the same sequence, the figures for `CC(=O)N[C@@H](Cc1ccc(OP(=O)(O)O)cc1)C(=O)N[C@@H](C)c1nc(Cc2ccc(Cl)cc2)no1` were greater than 500 µM and 66 µM.
As for `CC(=O)N[C@@H](Cc1ccc(OP(=O)(O)O)cc1)C(=O)N[C@@H](CO)c1nc(Cc2ccc(Cl)cc2)no1`, the IC50 in assay [2] was greater than 500 µM; in assay [3], 149 µM.
For `CC(=O)N[C@@H](Cc1ccc(OP(=O)(O)O)cc1)C(=O)N[C@@H](C)c1nc(Cc2ccc(Br)c(Br)c2)no1`, the 50% inhibitory concentration (IC50) was greater than 500 µM in assay [2] and 39 µM in assay [3].
On to `CC(=O)N[C@@H](Cc1ccc(OP(=O)(O)O)cc1)C(=O)N[C@@H](CCC(N)=O)c1nc(Cc2cccc3ccccc23)no1`, for which the IC50 in assay [2] was greater than 500 µM; in assay [3] it was 135 µM.
The corresponding values for `CC(=O)N[C@@H](Cc1ccc(OP(=O)(O)O)cc1)C(=O)N[C@@H](CC(N)=O)c1nc(Cc2ccc(C(F)(F)F)cc2)no1` are greater than 500 µM and greater than 500 µM.
Consider `CC(=O)N[C@@H](Cc1ccc(OP(=O)(O)O)cc1)C(=O)N[C@@H](CCC(N)=O)c1nc(Cc2ccc(C(C)C)cc2)no1`, for which the values for the IC50 in assay [2] and in assay [3] were greater than 500 µM and 96 µM, respectively.
The corresponding values for `CC(=O)N[C@@H](Cc1ccc(OP(=O)(O)O)cc1)C(=O)N[C@@H](C)c1nc(Cc2cccc(C(F)(F)F)c2)no1` are greater than 500 µM and 115 µM.
Taken in the same sequence, the figures for `C[C@H](NC(=O)[C@H](Cc1ccc(OP(=O)(O)O)cc1)NC(=O)Cc1ccccc1)c1nc(Cc2ccc(C(F)(F)F)cc2)no1` were greater than 500 µM and 123 µM.
Take `C[C@H](NC(=O)[C@H](Cc1ccc(OP(=O)(O)O)cc1)NC(=O)Cc1ccc2ccccc2c1)c1nc(Cc2ccc(C(F)(F)F)cc2)no1`: the IC50 is 302 µM in assay [2] and 49 µM in assay [3].
Turning to `CC(=O)N[C@@H](Cc1ccc(OP(=O)(O)O)cc1)C(=O)N[C@@H](C)c1nc(Cc2ccc(I)c(Br)c2)no1`, the values for the IC50 in assay [2] and in assay [3] were greater than 500 µM and 40 µM, respectively.
